Laboratory results published in ChEMBL document CHEMBL3992512, “The Discovery and Hit-to-Lead Optimization of Tricyclic Sulfonamides as Potent and Efficacious Potentiators of Glycine Receptors” (J Med Chem, 2017).
Calls of active or inactive are those of the source.

Legend:
[1] = molecular target: Glycine receptor alpha-3/beta (Homo sapiens) (UniProt O75311+P48167); test: Positive allosteric modulation of human glycine alpha3beta receptor expressed in HEK293T cells assessed as compound concentration required to induce up to 3-fold leftward shift in glycine-induced increase in chloride ion flux after 4 mins by Schild plot analysis; format: cell-based
Summary of the method: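 HEK293T cells stably expressing human GlyRα3β, ~12000 cells/well, plated overnight and loaded with membrane potential blue dye. Glycine 1:2 dilution series premixed with compound at varying concentrations in HEPES/NaCl/mannitol buffer, pH 7.4. FLIPR fluorescence read 4 min and processed as AUC over baseline. mEC₃ is the lowest tested concentration giving a ≥3-fold leftward shift of glycine EC₅₀.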

[2] = Intrinsic clearance in mouse liver microsomes up to 40 mins in presence of NADPH; format: ADME, microsome; conditions: read-out: CLH
[3] = Passive apparent permeability in MDCK cells; format: ADME, cell-based, Canis lupus familiaris; conditions: dog
Summary of the method: (§1)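 Bidirectional transport at 5 μM, in triplicate, across MDCK cells carrying control vector, human MDR1 or human ABCG2 (BCRP). Passive Papp is the mean of both directions in vector-control cells. Efflux ratios come from the MDR1 and BCRP lines.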

human MDR1 = test: Efflux ratio of passive apparent permeability in MDCK cells harboring human MDR1; format: ADME, cell-based, Canis lupus familiaris; conditions: dog; summary of the method: as §1
[4] = molecular target: T1, Glycine receptor subunit alpha-3 (Homo sapiens, UniProt O75311); test: Positive allosteric modulation of human glycine alpha3 receptor expressed in HEK293T cells assessed as potentiation of glycine-induced increase in chloride ion flux after 4 mins by membrane potential blue dye based FLIPR assay; format: cell-based, HEK-293T
T1 sequence (O75311 whole entry): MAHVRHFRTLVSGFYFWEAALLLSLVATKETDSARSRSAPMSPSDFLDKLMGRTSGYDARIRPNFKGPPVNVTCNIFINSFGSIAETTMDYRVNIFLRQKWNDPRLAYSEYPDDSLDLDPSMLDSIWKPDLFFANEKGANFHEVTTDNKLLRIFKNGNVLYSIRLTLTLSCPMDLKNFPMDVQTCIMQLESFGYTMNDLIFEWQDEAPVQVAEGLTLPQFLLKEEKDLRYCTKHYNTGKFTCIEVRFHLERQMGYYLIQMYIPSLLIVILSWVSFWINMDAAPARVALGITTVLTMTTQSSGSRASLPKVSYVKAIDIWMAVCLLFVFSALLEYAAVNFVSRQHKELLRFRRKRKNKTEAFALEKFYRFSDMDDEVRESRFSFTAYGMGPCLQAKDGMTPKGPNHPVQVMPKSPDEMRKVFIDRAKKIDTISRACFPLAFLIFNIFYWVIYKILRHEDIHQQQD

[5] = molecular target: T1, Glycine receptor subunit alpha-3; test: Binding affinity to human glycine alpha3 receptor expressed in HEK293T cells by SPR assay; set-up: species or system HEK-293T
[6] = Intrinsic clearance in human liver microsomes; format: ADME, microsome; conditions: read-out: CLH
human BCRP = test: Efflux ratio of passive apparent permeability in MDCK cells harboring human BCRP; format: ADME, cell-based, Canis lupus familiaris; conditions: dog; summary of the method: as §1
Mus musculus [7] = species on record: Mus musculus; test: Ex vivo positive allosteric modulation of glycine receptor in C57BL/6 mouse spinal cord assessed as potentiation of glycine-induced post synaptic current amplitude at 0.5 uM at holding potential of -60 mV after 10 mins in presence of sodium channel inhibitor TTX/AMPA/kainate receptor antagonist CNQX/GABAa receptor antagonist bicuculline/NMDA receptor antagonist APV by electrophysiology method relative to glycine alone
Summary of the method: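 Adult mouse spinal cord slices; dorsal horn neurons in laminae I–II were identified histologically and confirmed glycinergic by focal glycine (20 μM) with strychnine (10 μM) reversal. Postsynaptic current amplitude was recorded with glycine 20 μM alone, then with glycine plus compound at 0.5 μM, then with strychnine added. The readout is the mean ratio of PSC amplitude (compound + glycine / glycine alone), n = 5.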

[8] = Ratio of unbound Cmax in mouse brain to EC50 for glycine alpha3 receptor in mouse model of spared nerve injury-induced tactile allodynia at 10 mg/kg, po
Summary of the method: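 Mice dosed orally; unbound brain Cmax is total brain concentration × brain fraction unbound, sampled at multiple time points. It is divided by EC₅₀ for potentiation of mouse GlyRα3.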

[9] = Oral bioavailability in mouse at 10 mg/kg; format: ADME, organism-based; conditions: in vivo
Mus musculus [10] = test: Antiallodynic activity in mouse model of spared nerve injury-induced tactile allodynia assessed as tactile threshold at 20 mg/kg, po measured 60 mins post dose by Von Frey filament assay (reference value: 0.82 +/- 0.19 g); format: functional
[11] = Ratio of unbound Cmax in mouse brain to EC50 for glycine alpha3 receptor in mouse model of spared nerve injury-induced tactile allodynia at 20 mg/kg, po

Row | SMILES | MEC [1] | microsomal CLint [2] | Papp [3] | efflux ratio (human MDR1) | EC50 [4] | Kd [5] | microsomal CLint [6] | efflux ratio (human BCRP) | fold change (FC) (Mus musculus [7]) | Ratio [8] | bioavailability [9] | Activity (Mus musculus [10]) | Ratio [11]
1 | C[C@H]1[C@H]2C(=O)N(C)c3ccncc3[C@H]2CN1S(=O)(=O)c1ccc2c(c1)OCO2 | 0.025 µM | 254 µL/min/mg | 43.1 ×10⁻⁶ cm/s | 1.6 | 50 nM | 11 nM | 83 µL/min/mg |  |  |  |  |  | 
2 | CN1C(=O)[C@@H]2CN(S(=O)(=O)c3ccc4occc4c3)C[C@@H]2c2cnccc21 | 0.2 µM | 188 µL/min/mg | 69 ×10⁻⁶ cm/s | 1.5 | 450 nM | 190 nM |  | 1.1 | 4.4 | 1.2 | 100% | 1.53 g | 
3 | CN1C(=O)[C@H]2CN(S(=O)(=O)c3ccc4occc4c3)C[C@H]2c2cnccc21 | > 25 µM |  |  |  | 20000 to 25000 nM | > 20000 nM |  |  |  |  |  | inactive | 1.9
